pKi: −log10 of the molar value. The source made the active and inactive calls. The calls are words filed in the database; no cut-off is given here.
What was measured:
[1] = system: RAW264.7; experiment: Inhibition of LPS-stimulated TNFalpha production in mouse RAW264.7 cells at […] dosed simultaneously with LPS measured 24 hrs post dose by ELISA; assay type: functional
Outline: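 RAW 264.7 macrophages were seeded and grown for 24 h. Test agents were then added together with LPS, and cells were incubated for a further 24 h before TNF-α output was determined. Results are expressed as percent inhibition.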

[2] = system: Mus musculus; experiment: Antidiabetic effect in high-fat diet fed C57BL/6J mouse obesity model assessed as weight gain incidence at 50 mg/kg, po dosed once daily measured after 8 weeks relative to untreated control; assay type: functional
Outline: (§1)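 C57BL/6J animals were kept on a 60% fat diet, or on normal food, for 8 weeks. High-fat groups were dosed orally at 50 mg/kg once daily (suspension in Tween 80/5% saline) or given vehicle, n = 8 per group. Body weight and food intake were followed over the study period.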

[3] = target: Fatty acid-binding protein, adipocyte (Mus musculus) (UniProt P04117); experiment: Inhibition of mouse ap2 by fluorescent 1,8-anilino-8-naphthalene sulfonate assay; settings: read-out: Ki(app)
Sequence of Fatty acid-binding protein, adipocyte (Mus musculus) (P04117 whole entry, looked up): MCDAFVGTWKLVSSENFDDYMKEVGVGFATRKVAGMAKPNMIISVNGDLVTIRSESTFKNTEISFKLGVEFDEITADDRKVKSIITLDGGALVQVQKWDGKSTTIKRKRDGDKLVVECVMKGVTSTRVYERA

[4] = system: Mus musculus; experiment: Effect on food intake in high-fat diet fed C57BL/6J mouse obesity model at 50 mg/kg, po dosed once daily measured after 8 weeks relative to untreated control; assay type: functional, organism-based; design: dose 50 mg/kg; outline: as §1
[5] = system: Mus musculus; experiment: Antidiabetic effect in high-fat diet fed C57BL/6J mouse obesity model assessed as reduction in plasma triglyceride level at 50 mg/kg, po dosed once daily measured after 8 weeks relative to untreated control; assay type: functional; settings: 1344 h
Outline: (§2)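 Obese C57BL/6J animals on a 60% fat diet were given 50 mg/kg orally each day (suspension in Tween 80/5% saline) or vehicle, n = 8 per group. After 8 weeks, heart blood was taken under anaesthesia and spun at 5,000 g for 15 min at 4 °C. Plasma glucose, TG, TC and ALT were measured on a biochemistry analyzer.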

[6] = system: Mus musculus; experiment: Antidiabetic effect in high-fat diet fed C57BL/6J mouse obesity model assessed as increase in insulin sensitivity level at 50 mg/kg, po dosed once daily measured after 8 weeks by insulin tolerance test; assay type: functional, organism-based; design: dose 50 mg/kg
Outline: (§3)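 Diet-induced obese C57BL/6J animals were fed a 60% fat diet for 8 weeks, then dosed orally with 50 mg/kg daily (suspension in Tween 80 and 5% saline) or vehicle, n = 8 per group. After a 12 h fast they received either an oral glucose load of 0.5 g/kg (5% glucose) or ip insulin at 2 U/Kg in saline. Blood glucose was read by glucose meter at 0, 15, 30, 60, 90 and 120 min.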

[7] = system: Mus musculus; experiment: Antidiabetic effect in high-fat diet fed C57BL/6J mouse obesity model assessed as reduction in blood glucose at 50 mg/kg, po dosed once daily measured after 8 weeks relative to untreated control; assay type: functional, organism-based; design: dose 50 mg/kg; outline: as §2
[8] = system: Mus musculus; experiment: Antidiabetic effect in high-fat diet fed C57BL/6J mouse obesity model assessed as reduction in plasma alanine aminotransferase level at 50 mg/kg, po dosed once daily measured after 8 weeks relative to untreated control; assay type: functional; settings: 1344 h; outline: as §2
[9] = system: Mus musculus; experiment: Antidiabetic effect in high-fat diet fed C57BL/6J mouse obesity model assessed as reduction in plasma total cholesterol level at 50 mg/kg, po dosed once daily measured after 8 weeks relative to untreated control; assay type: functional; settings: 1344 h; outline: as §2
[10] = system: Mus musculus; experiment: Antidiabetic effect in high-fat diet fed C57BL/6J mouse obesity model assessed as improvement in glucose metabolism level at 50 mg/kg, po dosed once daily measured after 8 weeks by glucose tolerance test; assay type: functional, organism-based; design: dose 50 mg/kg; outline: as §3
[11] = system: Mus musculus; experiment: Antidiabetic effect in high-fat diet fed C57BL/6J mouse obesity model assessed as reduction in liver fat deposition at 50 mg/kg, po dosed once daily measured after 8 weeks by H&E staining; assay type: functional, organism-based; design: dose 50 mg/kg
Outline: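 Livers came from high-fat-fed C57BL/6J animals that had 8 weeks of daily oral dosing at 50 mg/kg or vehicle. Tissue was fixed in 4% buffered formalin, embedded in paraffin or OCT, and serially sectioned. Sections were stained with H&E to assess fat deposition.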

| Compound | inhibition (INH) [1] [%] | other results |
| --- | --- | --- |
| O=C(O)CCC(=O)Nc1nc(-c2ccc(Cl)cc2Cl)cs1 | 35.15 |  |
| O=C(O)CSCC(=O)Nc1nc(-c2ccc(F)cc2)cs1 | 18.19 |  |
| COc1ccc2c(c1)c(/C=C/C(=O)O)cn2Cc1ccccc1F | 86.67 |  |
| O=C(O)Cc1cn(Cc2cccc(F)c2)c2ccccc12 |  | inhibition [1]: inactive |
| Cc1sc(NC(=O)CCC(=O)O)nc1-c1ccccc1 | 25.23 |  |
| O=C(O)CCC(=O)Nc1nc(-c2ccc(C(F)(F)F)cc2)cs1 | 12.15 |  |
| O=C(O)CCC(=O)Nc1nc(-c2ccc(F)cc2)cs1 | 27.24 |  |
| O=C(O)CCC(=O)Nc1nc(-c2ccc(F)c(F)c2)cs1 | 92.45 |  |
| Cc1ccc(-c2csc(NC(=O)CCC(=O)O)n2)cc1 | 36.67 |  |
| Cc1ccc2c(c1)c(/C=C/C(=O)O)cn2Cc1ccccc1F | 11.18 |  |
| O=C(O)Cc1cn(Cc2ccccc2F)c2ccccc12 | 24.72 |  |
| CC(C)c1ccc(Cn2cc(/C=C/C(=O)O)c3ccccc32)cc1 | 92.24 |  |
| CC(C)(C)c1ccc(Cn2cc(/C=C/C(=O)O)c3ccccc32)cc1 | 50.18 |  |
| Cc1c(/C=C/C(=O)O)c2ccccc2n1Cc1cccc(F)c1 |  | inhibition [1]: inactive |
| O=C(O)/C=C/c1cn(Cc2ccccc2F)c2ccccc12 | 95.47 | Activity [2]: 21.18%; pKi [3]: 7.48; Activity [4]: inactive; inhibition in vivo at 50 mg/kg [5]: 27.1%; Activity [6]: Active; Activity [7]: Active; inhibition in vivo at 50 mg/kg [8]: 26.7%; inhibition in vivo at 50 mg/kg [9]: 38.5%; Activity [10]: Active; Activity [11]: Active |
| O=C(O)/C=C/c1cn(Cc2ccccc2)c2ccccc12 | 18.17 |  |
| O=C(O)/C=C/c1cn(Cc2cccc3ccccc23)c2ccccc12 | 93.28 |  |
| Cc1ccccc1Cn1cc(/C=C/C(=O)O)c2ccccc21 |  | inhibition [1]: inactive |
| O=C(O)Cc1cn(Cc2ccc(F)cc2)c2ccccc12 | 92.24 |  |
| COc1ccc(-c2csc(NC(=O)CCC(=O)O)n2)cc1 |  | inhibition [1]: inactive |

| Compound | inhibition (INH) [1] [%] | other results |
| --- | --- | --- |
| O=C(O)/C=C/c1cn(Cc2cccc(F)c2)c2ccccc12 | 36.36 |  |
| O=C(O)CSCC(=O)Nc1nc(-c2ccc([N+](=O)[O-])cc2)cs1 | 43.24 |  |
| O=C(O)CSCC(=O)Nc1nc(-c2ccc(Cl)cc2)cs1 | 23.45 |  |
| Cc1ccc(Cn2cc(/C=C/C(=O)O)c3ccccc32)cc1 | 66.56 |  |
| O=C(O)CSCC(=O)Nc1nc(-c2ccc(C(F)(F)F)cc2)cs1 | 37.26 |  |
| Cc1ccc2c(c1)c(/C=C/C(=O)O)cn2Cc1cccc(F)c1 |  | inhibition [1]: inactive |
| O=C(O)CCC(=O)Nc1nc(-c2ccc(Cl)c(Cl)c2)cs1 | 12.38 |  |
| Cc1c(/C=C/C(=O)O)c2ccccc2n1Cc1ccccc1F | 93.27 |  |
| O=C(O)/C=C/c1cn(Cc2ccc([N+](=O)[O-])cc2)c2ccccc12 | 32.34 |  |
| Cc1ccccc1Cn1cc(CC(=O)O)c2ccccc21 | 14.29 |  |
| O=C(O)CCC(=O)Nc1nc(-c2ccc(Cl)cc2)cs1 | 41.22 |  |
| O=C(O)CCC(=O)Nc1nc(-c2ccccc2Cl)cs1 | 8.56 |  |
| Cc1sc(NC(=O)CCC(=O)O)nc1-c1ccc(Cl)cc1 | 27.14 |  |
| O=C(O)Cc1cn(Cc2ccccc2)c2ccccc12 | 52.17 |  |
| COc1ccc2c(c1)c(/C=C/C(=O)O)cn2Cc1ccc(F)cc1 | 94.28 |  |
| O=C(O)CCC(=O)Nc1nc(-c2ccc3ccccc3c2)cs1 | 58.75 |  |
| O=C(O)/C=C/c1cn(Cc2ccc(F)cc2)c2ccccc12 | 86.78 |  |
| COc1ccc2c(c1)c(/C=C/C(=O)O)cn2Cc1cccc(F)c1 |  | inhibition [1]: inactive |
| N#Cc1ccc(Cn2cc(/C=C/C(=O)O)c3ccccc32)cc1 | 31.46 |  |
| CCc1c(-c2ccccc2)c(-c2ccccc2)nn1-c1ccccc1-c1cccc(OCC(=O)O)c1 | 85.13 |  |
